Test results reported in ChEMBL document CHEMBL1649550, “Antibacterial properties and mode of action of a short acyl-lysyl oligomer” (2009).
The source made the active and inactive calls. No cut-off for these calls is given here.

The molecules below were run on Staphylococcus aureus (assay: Antibacterial activity against Staphylococcus aureus ATCC 29213 assessed as disruption of plasma membrane permeability at 4 times MIC by ethidium bromide uptake assay).
Type: functional, organism-based
How it was run: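 S. aureus grown overnight in LB at 37°C to OD620 of 1, washed twice in PBS and resuspended in PBS with 0.5% glucose, then 10 min at 37°C. Cells added to EtBr (final 1.0 μg/ml) with compound (serial twofold concentrations), Triton 0.01% final, or antibiotic at 4× MIC. Fluorescence followed over time (ex 530, em 645 nm).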
With `O=C(O)c1cn(C2CC2)c2cc(N3CCNCC3)c(F)cc2c1=O` the Activity was “inactive”. In the case of `CN(C)[C@@H]1C(O)=C(C(N)=O)C(=O)[C@@]2(O)C(O)=C3C(=O)c4c(O)cccc4[C@@](C)(O)[C@H]3C[C@@H]12`, the Activity is reported as “inactive”. For GENTAMICIN, the Activity was “inactive”.
